This note sets out measurements from ChEMBL document CHEMBL1150283, “Synthesis, cytostatic and anti-HIV evaluations of the new unsaturated acyclic C-5 pyrimidine nucleoside analogues” (Bioorg Med Chem, 2008).

SMILES strings stand for the structures.

The nature of assay [1]: Cytotoxicity against human WI38 cells after 3 days by MTT assay. The class given is cell-based. Particulars: WI-38, 72 h. The method, boiled down: (§1)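 Monolayers grown in DMEM with 10% FBS, 2 mM L-glutamine, penicillin/streptomycin at 37 °C, 5% CO2. Seeded at 1 × 10⁴ to 3 × 10⁴ cells/mL, then exposed 72 h to five 10-fold dilutions (10⁻⁸ to 10⁻⁴ M) from 0.04 M DMSO stocks, with a solvent control. MTT added for 4 h, formazan dissolved in DMSO, A570 read. Percentage growth taken against time-zero and untreated OD. Quadruplicates in three experiments; IC50 by linear regression.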

Assay [2] has as its system SW-620. As to the kind of experiment: Antiproliferative activity against human SW620 cells after 3 days by MTT assay. The class given is functional, cell-based. Particulars: SW-620, 72 h. A digest of the protocol:
as §1

In assay [3] the test system is CCRF-CEM. As to the kind of experiment: Antiproliferative activity against human CEM cells after 3 days by MTT assay. The class given is functional, cell-based. Particulars: 72 h.
Assay [4] concerns L1210. The assay can be described thus: Antiproliferative activity against mouse L1210 cells after 2 days by MTT assay. Particulars: L1210, 48 h. The class given is functional, cell-based.
Assay [5] in a line: Antiproliferative activity against human Molt4/C8 cells after 3 days by MTT assay. The class given is functional, cell-based. Particulars: MOLT-4, 72 h.
In assay [6] the test system is HeLa. As to the kind of experiment: Antiproliferative activity against human HeLa cells after 3 days by MTT assay. Particulars: 72 h. The class given is functional, cell-based. The method, boiled down: as §1
Assay [7] has as its system HepG2. As to the kind of experiment: Antiproliferative activity against human HepG2 cells after 3 days by MTT assay. The class given is functional, cell-based. To be noted: HepG2, 72 h. A digest of the protocol: as §1
For assay [8], the system named is Human immunodeficiency virus 1. As to the kind of experiment: Antiviral activity against HIV1 assessed as inhibition of virus-induced cytopathogenicity in CEM cells. The class given is functional, organism-based. Particulars: Human immunodeficiency virus 1, CCRF-CEM. A digest of the protocol:
(§2)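 CEM cell cultures infected with HIV-1 or HIV-2. Virus-induced cytopathicity scored as syncytia formation.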

Assay [9] concerns MCF7. The assay can be described thus: Antiproliferative activity against human MCF7 cells after 3 days by MTT assay. The class given is functional, cell-based. Particulars: MCF7, 72 h. A digest of the protocol: as §1
Assay [10] deals with Human immunodeficiency virus 2. The assay can be described thus: Antiviral activity against HIV2 assessed as inhibition of virus-induced cytopathogenicity in CEM cells. To be noted: Human immunodeficiency virus 2, CCRF-CEM. The class given is functional, organism-based. A digest of the protocol: as §2
The subject of assay [11] is MIA PaCa-2. The assay can be described thus: Antiproliferative activity against human MiaPaCa2 cells after 3 days by MTT assay. The class given is functional, cell-based. To be noted: MIA PaCa-2, 72 h. The method, boiled down:
as §1

The test system of assay [12] is Human alphaherpesvirus 3. The assay can be described thus: Antiviral activity against Varicella-Zoster virus assessed as inhibition of virus-induced cytopathogenicity in HEL cells. The class given is functional, organism-based. Particulars: Human alphaherpesvirus 3, HEL.
The test system of assay [13] is Influenza A virus H3N2. The assay can be described thus: Antiviral activity against influenza A virus H3N2 assessed as inhibition of virus-induced cytopathogenicity in MDCK cells. The class given is functional, organism-based. A digest of the protocol:
(§3)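 Cytopathicity-reduction assay: Coxsackie B4 virus in HeLa cell cultures; influenza A (H3N2) in MDCK cell cultures. Virus-induced cytopathicity is scored at the time point when untreated virus-exposed cultures reach full cytopathic effect.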

Assay [14] relates to Coxsackievirus B4. The assay can be described thus: Antiviral activity against Coxsackie B4 virus assessed as inhibition of virus-induced cytopathogenicity in HeLa cells. To be noted: Enterovirus B. The class given is functional, organism-based. The method, boiled down:
as §3

For the compound `CCCCCc1ccc(C#Cc2cn(C/C=C\CN3C(=O)c4ccccc4C3=O)c(=O)[nH]c2=O)cc1`, the 50% inhibitory concentration (IC50) is over 100 µM in assay [1]; over 100 µM in [2]; 102 µM in [3]; 28 µM in assay [4]; 30 µM in [5]; over 100 µM in [6]. Further, the 50% inhibitory concentration (IC50) in assay [7] was 18 µM; in assay [9] it was over 100 µM; in assay [11], over 100 µM. For the same compound, the EC50 in [8] was over 2 µM; in assay [10] it was over 2 µM; in assay [12] it was 8.7 µM.
For `Cc1ccc(C#Cc2cn(C/C=C\CN3C(=O)c4ccccc4C3=O)c(=O)[nH]c2=O)cc1`, the IC50 is over 100 µM in assay [1]; over 100 µM in assay [2]; 238 µM in assay [3]; 266 µM in [5]; over 100 µM in [6]; 68 µM in assay [7]. Further, the 50% inhibitory concentration (IC50) in assay [9] and in [11] was over 100 µM throughout. Further, the values for the 50% effective concentration (EC50) in assay [13], in assay [8] and in assay [10] were 20 µM, over 250 µM and over 250 µM, respectively.
On to `O=C1c2ccccc2C(=O)N1C/C=C/Cn1cc(C#CCCc2ccccc2)c(=O)[nH]c1=O`, for which the IC50 in assay [1] stood at 31 µM; in [2], 11 µM; in assay [3], 38 µM; in assay [4] it was 44 µM; in assay [5], 39 µM; in assay [6] it was 29 µM. Further, the IC50 in assay [7] is 7.3 µM; in assay [9], 13 µM; in assay [11], 27 µM. Besides, the half-maximal effective concentration (EC50) in assay [8] and in assay [10] was at least 10 µM in each case.
`O=C1c2ccccc2C(=O)N1C/C=C\Cn1cc(C#CCCc2ccccc2)c(=O)[nH]c1=O`: the IC50 is over 100 µM in assay [1]; over 100 µM in assay [2]; 168 µM in [3]; 146 µM in assay [5]; over 100 µM in assay [6]; over 100 µM in [7]. In addition, the IC50 in [9] and in assay [11] was over 100 µM each time. In addition, the EC50 in [8] is 35 µM; in assay [10], at least 50 µM.
Take `CCCCC#Cc1cn(C/C=C\CN2C(=O)c3ccccc3C2=O)c(=O)[nH]c1=O`: the half-maximal inhibitory concentration (IC50) in assay [1] was 28 µM; in [2] it was 82 µM; in [3], 100 µM; in assay [4], 109 µM; in assay [5], 41 µM; in assay [6] it was 33 µM. The values for the IC50 in [7], in assay [9] and in assay [11] were 17 µM, 45 µM and over 100 µM, respectively. Further, the half-maximal effective concentration (EC50) in assay [8] and in assay [10] was at least 50 µM in each case.
With `CCCCc1ccc(C#Cc2cn(C/C=C/CN3C(=O)c4ccccc4C3=O)c(=O)[nH]c2=O)cc1`, the IC50 was 40 µM in [1]; over 100 µM in assay [2]; 31 µM in assay [3]; 42 µM in assay [4]; 29 µM in assay [5]; 94 µM in assay [6]. For the same compound, the half-maximal inhibitory concentration (IC50) in [7] stood at 9.1 µM; in [9], 44 µM; in assay [11], 79 µM. Moreover, the concentration for a half-maximal effect (EC50) in assay [8] and in assay [10] was over 10 µM each time.
Turning to `CCCCCC#Cc1cn(C/C=C/CN2C(=O)c3ccccc3C2=O)c(=O)[nH]c1=O`, the IC50 is 40 µM in [1]; 58 µM in assay [2]; over 500 µM in assay [3]; over 500 µM in assay [4]; over 500 µM in assay [5]; 91 µM in [6]. The IC50 in [7] was determined as 9 µM; in [9], 44 µM; in [11], 60 µM. Besides, the EC50 in assay [8] and in assay [10] was over 50 µM throughout.
As for `CCCCC#Cc1cn(C/C=C/CN2C(=O)c3ccccc3C2=O)c(=O)[nH]c1=O`, the concentration for half-maximal inhibition (IC50) in assay [1] was 35 µM; in [2], over 100 µM; in assay [3], 192 µM; in assay [4], 236 µM; in [5], 171 µM; in [6], 89 µM. Further, the results for the half-maximal inhibitory concentration (IC50) in assay [7], in [9] and in assay [11] were 7.9 µM, 8.8 µM and 77 µM, respectively. Besides, the concentration for a half-maximal effect (EC50) in assay [8] and in assay [10] was at least 50 µM each time.
Turning to `CCCCCCC#Cc1cn(C/C=C/CN2C(=O)c3ccccc3C2=O)c(=O)[nH]c1=O`, the IC50 was determined as 40 µM in assay [1]; 32 µM in [2]; 28 µM in assay [3]; 43 µM in [4]; 35 µM in [5]; 14 µM in assay [7]. Moreover, the 50% inhibitory concentration (IC50) in [9] was found to be 24 µM; in [11], 30 µM. Moreover, the EC50 in assay [8] and in assay [10] was at least 10 µM each time.
Consider `CCCCc1ccc(C#Cc2cn(C/C=C\CN3C(=O)c4ccccc4C3=O)c(=O)[nH]c2=O)cc1`, for which the 50% inhibitory concentration (IC50) in assay [1] is 17 µM; in assay [2], over 100 µM; in assay [3], 23 µM; in assay [5], 31 µM; in assay [6], 85 µM; in assay [7] it was 40 µM. Also, the figures for the concentration for half-maximal inhibition (IC50) in assay [9] and in [11] were 43 µM and 56 µM, respectively. The half-maximal effective concentration (EC50) in assay [8] and in assay [10] was over 10 µM throughout.
Turning to `O=C1c2ccccc2C(=O)N1C/C=C\Cn1cc(C#Cc2ccc(Br)cc2)c(=O)[nH]c1=O`, the IC50 in assay [1] was 47 µM; in assay [2], over 100 µM; in assay [3], 80 µM; in assay [4] it was 448 µM; in assay [5], 89 µM; in assay [9], over 100 µM. Further, the IC50 in assay [11] was over 100 µM. Besides, the values for the half-maximal effective concentration (EC50) in assay [8] and in assay [10] were 10 µM and over 50 µM, respectively.
With `CCCCCCCCC#Cc1cn(C/C=C\CN2C(=O)c3ccccc3C2=O)c(=O)[nH]c1=O`, the half-maximal inhibitory concentration (IC50) in [1] was 49 µM; in assay [2], 67 µM; in assay [3] it was 39 µM; in assay [4], 45 µM; in assay [5] it was 36 µM; in [6] it was 59 µM. Moreover, the IC50 was found to be 64 µM in assay [9] and 68 µM in assay [11]. The figures for the concentration for a half-maximal effect (EC50) in [13], in assay [8] and in assay [10] were 2.5 µM, over 50 µM and over 50 µM, respectively.
Consider `CCCCCCCCC#Cc1cn(C/C=C/CN2C(=O)c3ccccc3C2=O)c(=O)[nH]c1=O`, for which the IC50 in [1] is 53 µM; in assay [2], 87 µM; in [3], over 250 µM; in assay [4] it was over 250 µM; in assay [5], over 250 µM; in assay [6], over 100 µM. The IC50 in [7] was 43 µM; in assay [9] it was 66 µM; in assay [11] it was over 100 µM. Further, the half-maximal effective concentration (EC50) in assay [8] and in [10] was over 50 µM each time.
Turning to `CCCCCc1ccc(C#Cc2cn(C/C=C/CN3C(=O)c4ccccc4C3=O)c(=O)[nH]c2=O)cc1`, the IC50 is 25 µM in assay [1]; 30 µM in [2]; 23 µM in assay [3]; 39 µM in [4]; 17 µM in assay [5]; 27 µM in assay [6]. The half-maximal inhibitory concentration (IC50) in assay [7] was 4.3 µM; in assay [9] it was 5.6 µM; in [11], 26 µM. Also, the EC50 in assay [14] was found to be 12 µM; in assay [8], 14 µM; in assay [10], 3.1 µM.
In the case of `O=c1[nH]cc(F)c(=O)[nH]1` [FLUOROURACIL], the IC50 in [1] stood at 10 µM; in assay [2], 8.7 µM; in [4] it was 0.69 µM; in [5], 20 µM; in assay [7], 9.2 µM; in assay [11] it was 6.5 µM.
